# The source made the active and inactive calls. The calls are words filed in the database; no cut-off is given here.
# Tests used:
# [1] = test system: Jurkat; assay: Cytotoxicity against human Jurkat cells after 72 hrs by MTT assay; format: functional, cell-based
# How it was run: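 8 × 10^3 cells/well were preincubated 18 h at 37 °C, 5% CO2, then given graded concentrations for 72 h, with final DMSO not above 0.25%. Viability was read by MTT. […] Mean ± SE from at least three experiments.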
# [2] = Inhibition of bovine tubulin polymerisation after 20 mins by turbidimetric analysis; set-up: species or system Bos taurus
# How it was run: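 Bovine brain tubulin at 10 μM was preincubated with varying compound concentrations in glutamate buffer at 30 °C, cooled to 0 °C, and 0.4 mM GTP added. Samples were warmed to 30 °C and assembly followed by turbidity at 350 nm.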
# [3] = organism: Bos taurus; assay: Displacement of [3H]colchicine from bovine tubulin at 5 uM by DEAE-cellulose filter method
# How it was run: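 Inhibition of [3H]colchicine binding was measured in mixtures of 1 μM tubulin, 5 μM [3H]colchicine and 5 μM test compound. Results are percent inhibition of binding.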
# [4] = test system: HL-60; assay: Cytotoxicity against human HL60 cells after 72 hrs by MTT assay; format: functional, cell-based; conditions: HL-60, 72 h
# [5] = test system: HT-29; assay: Cytotoxicity against human HT-29 cells after 72 hrs by MTT assay; format: functional, cell-based; conditions: HT-29, 72 h
# [6] = test system: HeLa; assay: Cytotoxicity against human HeLa cells after 72 hrs by MTT assay; format: functional, cell-based
# [7] = test system: A549; assay: Cytotoxicity against human A549 cells after 72 hrs by MTT assay; format: functional, cell-based; conditions: A549, 72 h
# [8] = test system: MCF7; assay: Cytotoxicity against human MCF7 cells after 72 hrs by MTT assay; format: functional, cell-based; conditions: MCF7, 72 h
# [9] = Inhibition of tubulin polymerization
# How it was run: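 Bovine brain tubulin at 10 μM in glutamate buffer was preincubated with compound at varying concentrations at 30 °C, then cooled to 0 °C. GTP was added to 0.4 mM and the mixture rewarmed to 30 °C. Assembly was followed by turbidity at 350 nm.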
# [10] = test system: A549; assay: Resistance ratio of IC50 for human A549-T12 cells to IC50 for human A549 cells; format: functional
# [11] = test system: HeLa; assay: Induction of apoptosis in human HeLa cells assessed as increase in annexin-V positive apoptotic cells at 50 to 100 nM by FITC conjugated annexin-V/PI staining-based flow cytometry; format: functional, cell-based; conditions: TDE = time-dependent effect
# How it was run: (§1)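 Flow cytometry of HeLa cells after 24 or 48 h exposure, double-stained with annexin-V-FITC and propidium iodide. Excitation at 488 nm, emission at 525 nm (FITC) and 585 nm (PI). Quadrants scored as live, early apoptotic, late apoptotic or necrotic cells.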
# [12] = test system: HeLa; assay: Induction of cell cycle arrest in human HeLa cells assessed as G2/M phase cells at 60 nM after 24 hrs by flow cytometry; format: functional
# How it was run: (§2)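 Exponentially growing HeLa cells (5 × 10^5) were treated 24 h at 15–250 nM. Cells were fixed in ice-cold 70% ethanol, lysed with RNase A/0.1% Triton X-100 buffer and stained with propidium iodide. DNA content was measured by flow cytometry to score G2/M fraction. Mean ± SEM of three independent experiments.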
# [13] = test system: HeLa; assay: Induction of apoptosis in human HeLa cells assessed as increase in annexin-V positive apoptotic cells after 24 to 48 hrs by FITC conjugated annexin-V/PI staining-based flow cytometry; format: functional, cell-based; how it was run: as §1
# [14] = test system: LoVo; assay: Cytotoxicity against human doxorubicin-resistant LoVo cells after 72 hrs by MTT assay; format: functional, cell-based
# How it was run: (§3)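 Cells seeded at 8 × 10^3 per well and left 18 h at 37 °C, 5% CO2, then given fresh medium with compound at a range of concentrations for 72 h; DMSO at most 0.25% final. Viability read by MTT relative to 0.25% DMSO-treated cells. […] LoVoDoxo kept in Ham's F12 with 0.1 μg/mL doxorubicin; A549-T12 kept in DMEM with 12 nM paclitaxel.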
# [15] = test system: HeLa; assay: Induction of ROS production in human HeLa cells at 50 to 100 nM after 24 to 48 hrs by HE staining-based flow cytometry; format: functional, cell-based
# How it was run: (§4)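 HeLa cells were exposed for 24 or 48 h, then stained with hydroethidine or H2-DCFDA for ROS and read by flow cytometry. DMSO ≤0.25%. Mean ± SEM of three independent experiments.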
# [16] = test system: HeLa; assay: Induction of mitochondrial depolarization in human HeLa cells after 24 to 48 hrs by JC1-based fluorescent staining; format: functional, cell-based
# How it was run: (§5)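 Mitochondrial membrane potential in HeLa cells after 24 or 48 h incubation, measured with the JC-1 dye by flow cytometry. Aggregates read as red (590 nm) and monomers as 530 nm; output is the percentage of depolarized cells. Mean ± SEM of three independent experiments.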
# [17] = test system: HeLa; assay: Induction of cell cycle arrest in human HeLa cells assessed as increase in G2/M phase cells after 24 hrs by flow cytometry; format: functional, cell-based
# How it was run: (§6)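 5 × 10^5 exponentially growing HeLa cells were treated with 15–250 nM for 24 h, fixed in ice-cold 70% ethanol, then treated with lysis buffer containing RNase A and 0.1% Triton X-100. PI staining of DNA content, read by flow cytometry. Mean ± SEM of three independent experiments.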
# [18] = test system: HeLa; assay: Induction of mitochondrial depolarization in human HeLa cells at 50 to 100 nM by JC1-based fluorescent staining; format: functional, cell-based; conditions: TDE = time-dependent effect; how it was run: as §5
# [19] = Cytotoxicity against human CEM/VBL100 cells after 72 hrs by MTT assay; format: functional, cell-based; conditions: CEM/VBL100, 72 h; how it was run: as §3
# [20] = test system: LoVo; assay: Resistance ratio of IC50 for human doxorubicin-resistant LoVo cells to human LoVo cells; format: functional
# [21] = test system: HeLa; assay: Induction of ROS production in human HeLa cells at 50 to 100 nM after 24 to 48 hrs by H2-DCFDA staining-based flow cytometry; format: functional, cell-based; how it was run: as §4
# [22] = test system: HeLa; assay: Induction of cell cycle arrest in human HeLa cells assessed as decrease in S phase cells at 15 to 250 nM after 24 hrs by flow cytometry; format: functional, cell-based; how it was run: as §6
# [23] = test system: HeLa; assay: Induction of cell cycle arrest in human HeLa cells assessed as increase in G2/M phase cells at 30 nM after 24 hrs by flow cytometry; format: functional, cell-based; how it was run: as §6
# [24] = test system: CCRF-CEM; assay: Resistance ratio of IC50 for human CEM/VBL100 cells to IC50 for human CEM cells; format: functional
# [25] = test system: CCRF-CEM; assay: Cytotoxicity against human CEM cells after 72 hrs by MTT assay; format: functional, cell-based; how it was run: as §3
# [26] = test system: LoVo; assay: Cytotoxicity against human LoVo cells after 72 hrs by MTT assay; format: functional, cell-based; how it was run: as §3
# [27] = Cytotoxicity against human A549-T12 cells after 72 hrs by MTT assay; format: functional, cell-based; conditions: A549, 72 h; how it was run: as §3
# [28] = test system: HeLa; assay: Induction of cell cycle arrest in human HeLa cells assessed as decrease in G1 phase cells at 15 to 250 nM after 24 hrs by flow cytometry; format: functional, cell-based; how it was run: as §6
# [29] = test system: HeLa; assay: Induction of cell cycle arrest in human HeLa cells assessed as increase in G2/M phase cells at 15 to 250 nM after 24 hrs by flow cytometry; format: functional, cell-based; how it was run: as §2
Structure (SMILES),IC50 [1],IC50 [2],inhibition [3],IC50 [4],IC50 [5],IC50 [6],IC50 [7],IC50 [8],also measured
COc1ccc(-c2nnnn2-c2cc(OC)c(OC)c(OC)c2)cc1Cl,0.01 µM,3.5 µM,50%,0.0036 µM,0.0359 µM,0.0023 µM,0.402 µM,0.0252 µM,
COc1cc(-n2nnnc2-c2cccs2)cc(OC)c1OC,> 10 µM,,,> 10 µM,> 10 µM,> 10 µM,> 10 µM,> 10 µM,
COc1ccc(-c2nnnn2-c2cc(OC)c(OC)c(OC)c2)cc1N,,,,,,,,,IC50 [9]: 2 µM
CCCCOc1ccc(-c2nnnn2-c2cc(OC)c(OC)c(OC)c2)cc1,> 10 µM,,,> 10 µM,> 10 µM,> 10 µM,> 10 µM,> 10 µM,
CCOc1ccc(-c2ncnn2-c2cc(OC)c(OC)c(OC)c2)cc1,,0.76 µM,86%,,,,,,
COc1ccc(-c2nnnn2-c2cc(OC)c(OC)c(OC)c2)cc1C,0.0041 µM,2.5 µM,59%,0.002 µM,0.0056 µM,0.0021 µM,0.0377 µM,0.0154 µM,
COc1ccc(-c2nnnn2-c2cc(OC)c(OC)c(OC)c2)cc1OC,0.345 µM,,,0.488 µM,0.355 µM,0.259 µM,3.57 µM,2.72 µM,
CCOc1ccc(-n2nnnc2-c2cc(OC)c(OC)c(OC)c2)cc1,0.00026 µM,2 µM,71%,0.0007 µM,0.0031 µM,0.0003 µM,0.0074 µM,0.0028 µM,Ratio IC50 [10]: 0.6; Activity [11]: tde; Activity [12]: >80%; Activity [13]: Dose-dependent effect; IC50 [14]: 0.0969 µM; Activity [15]: Active; Activity [16]: Dose-dependent effect; Activity [17]: Dose-dependent effect; Activity [18]: tde; IC50 [19]: 0.0005 µM; Ratio IC50 [20]: 0.8; Activity [21]: Active; Activity [22]: Active; Activity [23]: Active; Ratio IC50 [24]: 0.1; IC50 [25]: 0.0038 µM; IC50 [26]: 0.118 µM; IC50 [27]: 0.0042 µM; Activity [28]: Active
COc1ccc(-n2nnnc2-c2cc(OC)c(OC)c(OC)c2)cc1,0.209 µM,2.1 µM,70%,0.0403 µM,0.265 µM,0.952 µM,> 10 µM,0.0271 µM,
CCOc1ccc(-c2nnnn2-c2cc(OC)c(OC)c(OC)c2)cc1Cl,0.00023 µM,2 µM,58%,0.0008 µM,0.0016 µM,0.0026 µM,0.0288 µM,0.0018 µM,Ratio IC50 [10]: 1.1; IC50 [14]: 0.0157 µM; IC50 [19]: 0.0007 µM; Ratio IC50 [20]: 1.3; Activity [29]: Active; Ratio IC50 [24]: 1; IC50 [25]: 0.0007 µM; IC50 [26]: 0.0125 µM; IC50 [27]: 0.0315 µM
